Reference: ChEMBL document CHEMBL5252669, “Semisynthetic blasticidin S ester derivatives show enhanced antibiotic activity” (RSC Med Chem, 2023)
Values after ≈ are worked out from the molar mass of the structure shown. Active and inactive are the calls of the source. No cut-off for these calls is given here.

Experiments:
Candida albicans [1] = test: Antifungal activity against Candida albicans assessed as zone of inhibition incubated for 18 hrs by spot on lawn assay; format: functional, organism-based
Method in brief: (§1)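 Overnight LB cultures diluted to OD600 0.01 in 0.7% LB top agar, overlaid on 1.5% LB agar; 5 mg mL−1 aqueous compound spotted at 35, 25, 10 and 5 μg with 1:1 water/methanol vehicle spot; 37 °C, 18 h; inhibition zone diameter measured by ruler.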

Enterococcus [2] = test: Antibacterial activity against vancomycin-resistant Enterococcus assessed as zone of inhibition incubated for 18 hrs by spot on lawn assay; format: functional, organism-based
Method in brief: (§2)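 Spot-on-lawn assay. Plates of 1.5% agar in LB were overlaid with 0.7% LB agar seeded with overnight culture at 0.01 OD600. Aqueous 5 mg mL−1 solutions were spotted at 35, 25, 10 and 5 μg, with a 1:1 water/methanol vehicle spot. After 18 h at 37 °C, inhibition zone diameters were measured with a ruler.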

Enterococcus faecalis [3] = test: Antibacterial activity against Enterococcus faecalis ATCC 29212 assessed as zone of inhibition incubated for 18 hrs by spot on lawn assay; format: functional, organism-based; method in brief: as §1
Staphylococcus aureus [4] = test: Antibacterial activity against methicillin resistant Staphylococcus aureus assessed as zone of inhibition incubated for 18 hrs by spot on lawn assay; format: functional, organism-based; method in brief: as §2
Staphylococcus aureus [5] = test: Antibacterial activity against NorA deleted Staphylococcus aureus assessed as zone of inhibition incubated for 18 hrs by spot on lawn assay; format: functional, organism-based; method in brief: as §1
Staphylococcus aureus [6] = test: Antibacterial activity against Staphylococcus aureus assessed as zone of inhibition incubated for 18 hrs by spot on lawn assay; format: functional, organism-based; method in brief: as §1
[7] = Cytotoxicity against human MRC5 cells incubated for 24 hrs by MTS assay; format: toxicity, cell-based
Method in brief: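 MRC-5 lung fibroblasts seeded 5000 per well; medium replaced with compound 16–192 μg mL−1 or matching 1:1 methanol:water vehicle; 24 h, then MTS 3–4 h; absorbance 490 nm; viability relative to untreated cells, normalized to vehicle; CC50 from two independent assays in duplicate, mean ± SD.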

Staphylococcus aureus [8] = test: Antibacterial activity against NorA deleted Staphylococcus aureus incubated for 16 hrs by broth microdilution method; format: functional, organism-based; conditions: for IC50: 16 h; for MIC: time 16 hrs
Method in brief: (§3)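 Cation-adjusted Mueller-Hinton broth microdilution. Overnight cultures from single colonies were diluted to OD600 0.004. Final compound range was 256–2 μg mL−1 in 1:1 methanol/water vehicle, with doxycycline and vehicle controls. Plates were incubated 16 h at 37 °C. OD600 was normalized to controls, and MIC was the lowest concentration inhibiting >90% growth. Two biological replicates in duplicate; reported as a range.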

Staphylococcus aureus [9] = test: Antibacterial activity against wild type Staphylococcus aureus 8810 incubated for 16 hrs by broth microdilution method; format: functional, organism-based; conditions: for IC50: Staphylococcus aureus, 8810, 16 h; for MIC: Staphylococcus aureus, 8810, time 16 hrs; method in brief: as §3
Staphylococcus aureus [10] = test: Antibacterial activity against methicillin resistant Staphylococcus aureus ATCC 43300 incubated for 16 hrs by broth microdilution method; format: functional, organism-based; conditions: for IC50: ATCC 43300, 16 h; for MIC: ATCC 43300, time 16 hrs; method in brief: as §3
Klebsiella pneumoniae = test: Antibacterial activity against Klebsiella pneumoniae ATCC 29665 incubated for 16 hrs by broth microdilution method; format: functional, organism-based; conditions: for IC50: ATCC 29665, 16 h; for MIC: ATCC 29665, time 16 hrs
Pseudomonas aeruginosa = test: Antibacterial activity against MexAB-OprM deleted Pseudomonas aeruginosa incubated for 16 hrs by broth microdilution method; format: functional, organism-based; conditions: for IC50: 16 h; for MIC: time 16 hrs
Acinetobacter baumannii [11] = test: Antibacterial activity against Acinetobacter baumannii ATCC 17978 incubated for 16 hrs by broth microdilution method; format: functional, organism-based; conditions: for IC50: ATCC 17978, 16 h; for MIC: ATCC 17978, time 16 hrs
Candida albicans [12] = test: Antifungal activity against Candida albicans incubated for 16 hrs by broth microdilution method; format: functional
Saccharomyces cerevisiae = test: Antifungal activity against Saccharomyces cerevisiae incubated for 16 hrs by broth microdilution method; format: functional
[13] = Selectivity index, ratio of CC50 for human MRC5 cells to IC50 for NorA deleted Staphylococcus aureus; format: toxicity; conditions: read-out: Ratio CC50/IC50
[14] = Selectivity index, ratio of CC50 for human MRC5 cells to IC50 for Staphylococcus aureus; format: toxicity; conditions: read-out: Ratio CC50/IC50
[15] = Selectivity index, ratio of CC50 for human MRC5 cells to IC50 for methicillin resistant Staphylococcus aureus; format: toxicity; conditions: read-out: Ratio CC50/IC50
[16] = Selectivity index, ratio of CC50 for human MRC5 cells to IC50 for Enterococcus faecalis ATCC 29212; format: toxicity; conditions: read-out: Ratio CC50/IC50
[17] = Selectivity index, ratio of CC50 for human MRC5 cells to IC50 for vancomycin-resistant Enterococcus; format: toxicity; conditions: read-out: Ratio CC50/IC50
[18] = Selectivity index, ratio of CC50 for human MRC5 cells to IC50 for Klebsiella pneumoniae ATCC 29665; format: toxicity; conditions: read-out: Ratio CC50/IC50
[19] = Selectivity index, ratio of CC50 for human MRC5 cells to IC50 for MexAB-OprM deleted Pseudomonas aeruginosa; format: toxicity; conditions: read-out: Ratio CC50/IC50
[20] = Selectivity index, ratio of CC50 for human MRC5 cells to IC50 for Acinetobacter baumannii ATCC 17978; format: toxicity; conditions: read-out: Ratio CC50/IC50
Enterococcus faecalis [21] = test: Antibacterial activity against Enterococcus faecalis ATCC 29212 incubated for 20 hrs by broth microdilution method; conditions: ATCC 29212, 20 h
Enterococcus [22] = test: Antibacterial activity against vancomycin-resistant Enterococcus incubated for 20 hrs by broth microdilution method
Staphylococcus aureus [23] = test: Potency index, ratio of blasticidin-S MIC to test compound MIC for Staphylococcus aureus; format: functional
Escherichia coli = test: Potency index, ratio of blasticidin-S MIC to test compound MIC for Escherichia coli; format: functional
Acinetobacter baumannii [24] = test: Potency index, ratio of blasticidin-S MIC to test compound MIC for Acinetobacter baumannii; format: functional

SMILES | CC50 at 24 h [7] [µg/mL] | IC50 (Staphylococcus aureus [8]) [µg/mL] | MIC (Staphylococcus aureus [8]) [µg/mL] | IC50 (Staphylococcus aureus [9]) [µg/mL] | MIC (Staphylococcus aureus [9]) [µg/mL] | IC50 (Staphylococcus aureus [10]) [µg/mL] | MIC (Staphylococcus aureus [10]) [µg/mL] | IC50 (Klebsiella pneumoniae) [µg/mL] | MIC (Klebsiella pneumoniae) [µg/mL] | IC50 (Pseudomonas aeruginosa) [µg/mL] | MIC (Pseudomonas aeruginosa) [µg/mL] | IC50 (Acinetobacter baumannii [11]) [µg/mL] | MIC (Acinetobacter baumannii [11]) [µg/mL] | MIC (Candida albicans [12]) [µg/mL] | MIC (Saccharomyces cerevisiae) [µg/mL] | selectivity ratio [13] | selectivity ratio [14] | selectivity ratio [15] | selectivity ratio [16] | selectivity ratio [17] | further results
CCCOC(=O)[C@H]1O[C@@H](n2ccc(N)nc2=O)C=C[C@@H]1NC(=O)C[C@@H](N)CCN(C)C(=N)N | 10.2 (≈ 22 µM) | 20.6 (≈ 44.3 µM) | 32 (≈ 68.9 µM) | 14.5 (≈ 31.2 µM) | 32 (≈ 68.9 µM) | 15.8 (≈ 34 µM) | 32 (≈ 68.9 µM) | 60.1 (≈ 129 µM) | 128 (≈ 276 µM) | 61.6 (≈ 133 µM) | > 128 | 42.3 (≈ 91.1 µM) | 128 (≈ 276 µM) | > 256 | 32 (≈ 68.9 µM) | 0.5 | 0.7 | 0.6 | 1 | 0.4 | Activity (Candida albicans [1]): inactive; Activity (Enterococcus [2]): Active; Activity (Enterococcus faecalis [3]): Active; Activity (Staphylococcus aureus [4]): Active; Activity (Staphylococcus aureus [5]): Active; Activity (Staphylococcus aureus [6]): Active; selectivity ratio [18]: 0.2; selectivity ratio [19]: 0.2; selectivity ratio [20]: 0.2; IC50 (Enterococcus faecalis [21]): 10.5 µg/mL (≈ 22.6 µM); MIC (Enterococcus faecalis [21]): 16 µg/mL (≈ 34.4 µM); IC50 (Enterococcus [22]): 23.6 µg/mL (≈ 50.8 µM); MIC (Enterococcus [22]): 128 µg/mL (≈ 276 µM)
CN(CC[C@H](N)CC(=O)N[C@H]1C=C[C@H](n2ccc(N)nc2=O)O[C@@H]1C(=O)OCCc1ccccc1)C(=N)N | 18.5 (≈ 35.1 µM) | 27.3 (≈ 51.8 µM) | 64 (≈ 122 µM) | 18.1 (≈ 34.4 µM) | 64 (≈ 122 µM) | 16.1 (≈ 30.6 µM) | 32 (≈ 60.8 µM) | 57.1 (≈ 108 µM) | > 128 | 76.9 (≈ 146 µM) | > 128 | 113 (≈ 215 µM) | > 128 | > 128 | 64 (≈ 122 µM) | 0.7 | 1 | 1.2 | 2.7 | 1.4 | Activity (Candida albicans [1]): inactive; Activity (Enterococcus [2]): Active; Activity (Enterococcus faecalis [3]): Active; Activity (Staphylococcus aureus [4]): Active; Activity (Staphylococcus aureus [5]): Active; Activity (Staphylococcus aureus [6]): Active; selectivity ratio [18]: 0.3; selectivity ratio [19]: 0.2; selectivity ratio [20]: 0.2; IC50 (Enterococcus faecalis [21]): 6.9 µg/mL (≈ 13.1 µM); MIC (Enterococcus faecalis [21]): 8 µg/mL (≈ 15.2 µM); IC50 (Enterococcus [22]): 13.8 µg/mL (≈ 26.2 µM); MIC (Enterococcus [22]): 32 µg/mL (≈ 60.8 µM)
CCCCOC(=O)[C@H]1O[C@@H](n2ccc(N)nc2=O)C=C[C@@H]1NC(=O)C[C@@H](N)CCN(C)C(=N)N | 21.2 (≈ 44.3 µM) | 34.6 (≈ 72.3 µM) | 64 (≈ 134 µM) | 23.9 (≈ 49.9 µM) | 64 (≈ 134 µM) | 28.1 (≈ 58.7 µM) | 64 (≈ 134 µM) | 82.1 (≈ 172 µM) | > 128 | 79.8 (≈ 167 µM) | > 128 | 61.5 (≈ 129 µM) | > 128 | > 256 | 64 (≈ 134 µM) | 0.6 | 0.9 | 0.7 | 1.3 | 0.2 | Activity (Candida albicans [1]): inactive; Activity (Enterococcus [2]): Active; Activity (Enterococcus faecalis [3]): Active; Activity (Staphylococcus aureus [4]): Active; Activity (Staphylococcus aureus [5]): Active; Activity (Staphylococcus aureus [6]): Active; selectivity ratio [18]: 0.3; selectivity ratio [19]: 0.3; selectivity ratio [20]: 0.3; IC50 (Enterococcus faecalis [21]): 16.1 µg/mL (≈ 33.6 µM); MIC (Enterococcus faecalis [21]): 32 µg/mL (≈ 66.9 µM); IC50 (Enterococcus [22]): 130 µg/mL (≈ 272 µM); MIC (Enterococcus [22]): 256 µg/mL (≈ 535 µM)
COC(=O)[C@H]1O[C@@H](n2ccc(N)nc2=O)C=C[C@@H]1NC(=O)C[C@@H](N)CCN(C)C(=N)N | 18.3 (≈ 41.9 µM) | 21.5 (≈ 49.3 µM) | 32 (≈ 73.3 µM) | 11.4 (≈ 26.1 µM) | 32 (≈ 73.3 µM) | 10.4 (≈ 23.8 µM) | 16 (≈ 36.7 µM) | 34.3 (≈ 78.6 µM) | 64 (≈ 147 µM) | 35.1 (≈ 80.4 µM) | 128 (≈ 293 µM) | 10.2 (≈ 23.4 µM) | 32 (≈ 73.3 µM) | > 256 | 32 (≈ 73.3 µM) | 0.8 | 1.6 | 1.7 | 2 | 0.6 | Activity (Candida albicans [1]): inactive; Activity (Enterococcus [2]): Active; Activity (Enterococcus faecalis [3]): Active; Activity (Staphylococcus aureus [4]): Active; Activity (Staphylococcus aureus [5]): Active; Activity (Staphylococcus aureus [6]): Active; selectivity ratio [18]: 0.5; selectivity ratio [19]: 0.5; selectivity ratio [20]: 1.8; IC50 (Enterococcus faecalis [21]): 9.2 µg/mL (≈ 21.1 µM); MIC (Enterococcus faecalis [21]): 16 µg/mL (≈ 36.7 µM); IC50 (Enterococcus [22]): 31 µg/mL (≈ 71 µM); MIC (Enterococcus [22]): 64 µg/mL (≈ 147 µM)
CN(CC[C@H](N)CC(=O)N[C@H]1C=C[C@H](n2ccc(N)nc2=O)O[C@@H]1C(N)=O)C(=N)N.Cl.Cl.Cl | 9.4 | 41.6 | 64 | 15.2 | 32 | 15.4 | 32 | 9.3 | 16 | 19.7 | 64 | 3 | 8 | 256 | 64 | 0.2 | 0.6 | 0.6 | 0.7 | 0.1 | selectivity ratio [18]: 1; selectivity ratio [19]: 0.5; selectivity ratio [20]: 3; PI (Staphylococcus aureus [23]): 8; PI (Escherichia coli): 8; PI (Acinetobacter baumannii [24]): 16; IC50 (Enterococcus faecalis [21]): 12.9 µg/mL; MIC (Enterococcus faecalis [21]): 32 µg/mL; IC50 (Enterococcus [22]): 69.6 µg/mL; MIC (Enterococcus [22]): 128 µg/mL
